In brackets after ≈: the same amount, converted by molar mass.
How the values were obtained:
Fusarium graminearum = test: Antifungal activity against Fusarium graminearum after 4 days by microdilution method; type: functional
Outline: (§1)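 Spores from 4-day-old cultures in PDB broth at 1 × 10^3 spores/mL, 96-well broth microdilution. Compounds in DMSO (final ≤5%), 2-fold serial dilutions 512–0.5 μg/mL. Incubated 28 °C, 4 days. DMSO negative control, nystatin positive control. Growth checked microscopically. MIC is the lowest concentration with complete inhibition. Experiments repeated three times.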

[1] = system: Radical scavenging activity; test: Antioxidant activity assessed as DPPH radical scavenging activity at 2 mg/ml after 30 min by spectrophotometric analysis; type: functional
Outline: (§2)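 DPPH stock diluted 1:20 in EtOH; 290 μL of this mixed with 10 μL sample, EtOH as negative control, vitamin C as positive control. Kept 30 min in dark, absorbance read at 517 nm. Scavenging % = [1 − (Ae − As)/Ac] × 100, where As is sample blank absorbance. Triplicate.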

Fusarium culmorum = test: Antifungal activity against Fusarium culmorum after 4 days by microdilution method; type: functional; outline: as §1
[2] = Antioxidant activity assessed as ABTS radical scavenging activity at 1 mg/ml after 5 min by spectrophotometric analysis; type: functional
Outline: (§3)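 ABTS radical cation made from ABTS (7 mM) and potassium persulfate (2.45 mM), held 16 h in dark at room temperature, then 350 μL diluted to 25 mL with aqueous 80% EtOH. Sample added to 250 μL working solution, kept 5 min in dark at room temperature, A734 read. Scavenging % = [1 − (Ae − As)/Ac] × 100 against solvent control, triplicate.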

Bacillus subtilis = test: Antibacterial activity against Bacillus subtilis after 24 hr by microdilution method; type: functional
Outline: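 Bacteria grown 18 h, diluted in LB broth to 1 × 10^5 CFU/mL in 96-well microplates. Compounds in DMSO, 2-fold serial dilutions 512 to 0.5 μg/mL final, DMSO ≤5%. Incubated 37 °C for 24 h, growth checked by microscope. MIC = lowest concentration giving complete growth inhibition. DMSO negative control, kanamycin positive control, three repeats.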

Fusarium avenaceum = test: Antifungal activity against Fusarium avenaceum after 4 days by microdilution method; type: functional; outline: as §1
Candida albicans = test: Antifungal activity against Candida albicans after 4 days by microdilution method; type: functional; outline: as §1
[3] = system: Radical scavenging activity; test: Antioxidant activity assessed as DPPH radical scavenging activity at 4 mg/ml after 30 min by spectrophotometric analysis; type: functional; outline: as §2
[4] = Antioxidant activity assessed as ABTS radical scavenging activity at 2 mg/ml after 5 min by spectrophotometric analysis; type: functional; outline: as §3
[5] = Antioxidant activity assessed as ABTS radical scavenging activity at 0.16 mg/ml after 5 min by spectrophotometric analysis; type: functional; outline: as §3
[6] = system: Radical scavenging activity; test: Antioxidant activity assessed as DPPH radical scavenging activity at 0.8 mg/ml after 30 min by spectrophotometric analysis; type: functional; outline: as §2
[7] = Antioxidant activity assessed as superoxide anion radical scavenging activity at 5 mg/ml after 5 min by spectrophotometric analysis; type: functional
Outline: (§4)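 Superoxide made by non-enzymatic NADH–PMS system, detected by NBT reduction. 200 μL mix of 150 μM NBT and 234 μM NADH in 16 mM Tris-HCl pH 8.0, plus 10 μL sample. Reaction started with 100 μL of 30 μM PMS in the same buffer, 5 min at room temperature, A560 read. % = [1 − (Ae − As)/Ac] × 100, triplicate.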

Escherichia coli = test: Antibacterial activity against Escherichia coli after 24 hr by microdilution method; type: functional
Outline: (§5)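 Bacteria from 18-h cultures in LB broth at 1 × 10^5 CFU/mL, 96-well broth microdilution. Compounds in DMSO (final ≤5%), 2-fold serial dilutions from 512 to 0.5 μg/mL. Incubated 37 °C for 24 h. DMSO-only negative control, kanamycin positive control. Growth read by microscope. MIC is the lowest concentration giving complete growth inhibition. Three repeats.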

Staphylococcus aureus = test: Antibacterial activity against Staphylococcus aureus after 24 hr by microdilution method; type: functional; outline: as §5
[8] = Antioxidant activity assessed as ABTS radical scavenging activity at 0.5 mg/ml after 5 min by spectrophotometric analysis; type: functional; outline: as §3
[9] = Antioxidant activity assessed as superoxide anion radical scavenging activity at 2 mg/ml after 5 min by spectrophotometric analysis; type: functional; outline: as §4
Pyricularia oryzae = test: Antifungal activity against Magnaporthe oryzae after 4 days by microdilution method; type: functional; outline: as §1
Trichophyton verrucosum = test: Antifungal activity against Trichophyton verrucosum after 4 days by microdilution method; type: functional, organism-based; outline: as §1
Aspergillus niger = test: Antifungal activity against Aspergillus niger after 4 days by microdilution method; type: functional, organism-based; outline: as §1

Molecule: COc1ccc(-c2cc(O)c(-c3ccc(OC)cc3)c(OC)c2OC)cc1
- MIC (Fusarium graminearum; 96 h): 16 µg/mL (≈ 43.7 µM)
- Activity [1]: 54.9%
- MIC (Fusarium culmorum; 96 h): 128 µg/mL (≈ 349 µM)
- Activity [2]: 68.6%
- MIC (Bacillus subtilis): 64 µg/mL (≈ 175 µM)
- MIC (Fusarium avenaceum; 96 h): 8 µg/mL (≈ 21.8 µM)
- MIC (Candida albicans; 96 h): 32 µg/mL (≈ 87.3 µM)

Molecule: COc1ccc(-c2c(OC)c(O)c(-c3ccc(OC)cc3)c3scnc23)cc1
- Activity [3]: 14.3%
- Activity [4]: 28.4%

Molecule: C[C@@H]1NC(=O)[C@H](Cc2c[nH]c3ccccc23)NC1=O
- Activity [4]: 54.6%

Molecule: O=C1O[C@H]([C@@H](O)CO)C(O)=C1O
- Activity [5]: 79.1%
- Activity [6]: 43.9%
- Activity [7]: 75.5%

Molecule: NC[C@H]1O[C@H](O[C@H]2[C@H](O)[C@@H](O[C@H]3O[C@H](CO)[C@@H](O)[C@H](N)[C@H]3O)[C@H](N)C[C@@H]2N)[C@H](O)[C@@H](O)[C@@H]1O [KANAMYCIN]
- MIC (Escherichia coli): 1 µg/mL (≈ 2.06 µM)
- MIC (Bacillus subtilis): 1 µg/mL (≈ 2.06 µM)
- MIC (Staphylococcus aureus): 4 µg/mL (≈ 8.26 µM)

Molecule: CO[C@@H]1[C@@H](OC(N)=O)[C@@H](O)[C@H](Oc2ccc3c(O)c(NC(=O)c4ccc(O)c(CC=C(C)C)c4)c(=O)oc3c2C)OC1(C)C [NOVOBIOCIN]
- Activity [8]: 78.2%
- Activity [1]: 47.7%
- MIC (Bacillus subtilis): 16 µg/mL (≈ 26.1 µM)
- Activity [9]: 77.9%
- MIC (Pyricularia oryzae; 96 h): 16 µg/mL (≈ 26.1 µM)
- MIC (Staphylococcus aureus): 64 µg/mL (≈ 104 µM)

Molecule: NYSTATIN
- MIC (Trichophyton verrucosum): 4 µg/mL
- MIC (Fusarium graminearum): 4 µg/mL
- MIC (Fusarium culmorum): 1 µg/mL
- MIC (Fusarium avenaceum): 1 µg/mL
- MIC (Candida albicans): 4 µg/mL
- MIC (Aspergillus niger): 8 µg/mL
- MIC (Pyricularia oryzae): 8 µg/mL
